High-throughput results from PubChem BioAssay.
HIV Rev-RRE inh = inhibitors of HIV-1 Rev-RRE RNA interaction | AID 704 | Rev peptide-RRE RNA binding, FRET | inhibition, % at 8 µM | P05866 | 97,000 tested, 0.79% active;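 active means inhibition above the screen-wide mean plus 3 SD, cut at about 35% in these data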;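 further: 0% = median DMSO wells and 100% = median Neomycin B control wells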
Target sequence (P05866 whole entry, looked up): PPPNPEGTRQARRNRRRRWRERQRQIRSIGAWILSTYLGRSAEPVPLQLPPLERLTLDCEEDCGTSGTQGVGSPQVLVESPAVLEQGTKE
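Test system – labelled RRE RNA duplex and labelled Rev peptide · Reagent – labelled Rev peptide · Doses – one concentration, 8 µM nominal · Incubation – 5 + 15 min at 25 °C · Signal – FRET fluorescence readout · Read-out basis – % inhibition of FRET ratio versus controls · Control set – DMSO wells as 0% and neomycin B wells as 100% inhibition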
CYP2C9 inh = inhibitors of human CYP2C9 | CYP2C9 Supersomes, luciferin-H conversion, luminescence | inhibition, % at 5 µM | 96,000 tested, 20% active;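 active means blocking of liver enzyme CYP2C9 beyond about 50% at 5 µM, limit read from the data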
CYP2C19 act = activators of human cytochrome P450 2C19 | 96,000 tested, under 10 active | activation factor at 5 µM | recombinant CYP2C19, luciferin-H EGE luminescence; hits give high values; 0 = fully inhibited enzyme, 1 = untreated enzyme | P33261 | AID 1025;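 active means activation factor of at least 2 at 5 µM in the primary screen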;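 further: 0 = wells with 2.5 mM tranylcypromine and 1 = vehicle-only wells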
Target sequence (P33261 whole entry, looked up): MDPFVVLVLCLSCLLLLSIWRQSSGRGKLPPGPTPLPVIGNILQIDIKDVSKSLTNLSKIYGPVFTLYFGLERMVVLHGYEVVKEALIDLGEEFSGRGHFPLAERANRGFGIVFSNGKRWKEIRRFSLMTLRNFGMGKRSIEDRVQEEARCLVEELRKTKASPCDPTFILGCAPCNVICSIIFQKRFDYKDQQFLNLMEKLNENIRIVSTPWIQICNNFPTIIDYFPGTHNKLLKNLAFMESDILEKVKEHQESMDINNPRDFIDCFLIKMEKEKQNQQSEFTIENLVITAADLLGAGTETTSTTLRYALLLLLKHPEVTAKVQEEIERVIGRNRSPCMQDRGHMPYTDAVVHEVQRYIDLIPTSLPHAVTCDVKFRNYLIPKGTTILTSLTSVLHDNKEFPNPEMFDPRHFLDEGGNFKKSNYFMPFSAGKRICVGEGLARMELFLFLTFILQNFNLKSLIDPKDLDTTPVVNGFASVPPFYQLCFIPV
CYP2C9 activ = activators of human CYP2C9; recombinant CYP2C9, luciferin-H conversion, luminescence; hits give high values; factor 1 = untreated enzyme, 0 = blocked; AID 1024; activation factor at 5 µM; P11712; 96,000 tested, 1.4% active;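 active means activation factor of 2 or more for CYP2C9 at a 5 µM dose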;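 further: 0 = sulfaphenazole-blocked wells and 1 = vehicle-only wells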
CYP2C19 inh = human CYP2C19 inhibition; P33261; CYP2C19 Supersomes, luciferin-H EGE luminescence, 30 min; inhibition, % at 5 µM; 96,000 tested, 21% active; AID 778;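 active means CYP2C19 inhibition above a set limit at 5 µM in the primary screen, cut at about 50% in these data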;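 further: plate controls were negative control wells for no effect and 2.5 mM tranylcypromine positive control for full effect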
Cav32 inh = inhibitors of human Cav3.2 T-type calcium channel; O95180; Cav3.2-expressing cells, Fluo-4 calcium fluorescence FDSS; hits give low values; B-score at 10 µM; 100,000 tested, 4% active; AID 449739;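 active means single-dose well whose peak fluorescence ratio is a statistical outlier from its plate by either plate-standardised score or position-corrected B-score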
The depositor's hits bear a star; . = not tested or not shown. The list is not random: actives were taken first. Their share in the collection is about 27%.

SMILES | HIV Rev-RRE inh | CYP2C9 inh | CYP2C19 act | CYP2C9 activ | CYP2C19 inh | Cav32 inh
Cc1ccc(NC(=O)N2CCN(Cc3ccc4c(c3)OCO4)CC2)cc1 | 2 | 81* | 0.7 | 0.2 | 34 | 0.51
O=C(c1cc2ncc(Br)cn2n1)N1CCN(C(=O)c2ccco2)CC1 | 6 | 0 | 0.9 | 1 | 7 | -0.23
COc1ccc(NC(=O)c2cc3nc(-c4ccccc4)cc(-c4ccccc4)n3n2)c(OC)c1 | 5 | 77* | 0.6 | 0.2 | 36 | -2.1
COC(=O)C1C(=O)c2c([nH]c(C(=O)OC3CCCC3)c2C)CC1C (stereo unspecified) | 11 | 37 | 1 | 0.6 | -1 | -0.3
C=CCNc1nc(N)c(C(=O)c2ccc3c(c2)OCO3)s1 | 1 | -32 | 0.1 | 1.3 | 90* | .
CC(CCc1ccccc1)NC(=O)CSc1nnnn1C (stereo unspecified) | 1 | -19 | 0.8 | 1.2 | 20 | 0.095
O=C(NCCOC(=O)c1ccc(Cl)c(S(=O)(=O)N2CCCCC2)c1)c1ccncc1 | 13 | 91* | 0.1 | 0.1 | 89* | 0.13
O=[N+]([O-])c1cccc(/C=C/c2nc(C=Nc3ccccc3)c(O)o2)c1 | 41* | 12 | 1 | 0.9 | -4 | -0.8
COc1cc(OC)c(C2=NOC(C(=O)NCCc3ccccc3)C2)cc1Cl (stereo unspecified) | 16 | -28 | 0.4 | 1.3 | 62* | 0.083
N#CCCN1CCN(C(=S)c2ccc(-c3ccc(Cl)c(Cl)c3)o2)CC1 | -2 | 61* | 0.5 | 0.4 | 47 | -1.1
CCC(=O)NCCc1nc2cc(NC(=O)c3ccc(OC)cc3)ccc2n1C | -1 | 33 | 0.8 | 0.7 | 18 | 0.76
CC[C@H](C)[C@@H](NC(=O)O[C@@H]1C(=O)c2cc(Br)ccc2O[C@H]1c1cccc(OC)c1)C(=O)OC | . | . | . | . | . | -0.33
O=C(O)C1=C[C@H](c2ccc(C(F)(F)F)cc2)C[C@H](OCc2ccc(CO)cc2)O1 | . | . | . | . | . | -1.4
O=c1cc(CN2CCN(CCO)CC2)c2cc3c(cc2o1)CCC3 | 2 | -13 | 1 | 1.1 | 1 | 0.99
COC(=O)C1CN(S(=O)(=O)c2ccccc2)CCN1S(=O)(=O)c1ccccc1 (stereo unspecified) | 3 | 74* | 0 | 0.3 | 98* | 0.011
Cc1ccc(S(=O)(=O)NCC(=O)N2CCC(C)CC2)cc1 | -1 | -3 | 0.3 | 1 | 72* | 0.84
Cc1ccc(-c2cn(S(=O)(=O)c3ccc(C)cc3)nc2N)cc1 | 5 | 41 | 0.8 | 0.6 | 19 | 1.1
Cc1ccc(C(=O)N2CCN(c3ccc(Cl)cc3)CC2)cc1 | 8 | 51* | 0.5 | 0.5 | 54* | 0.014
C=CCNC(=O)c1c2c(nc3ccccc13)-c1ccccc1CC2 | -5 | 62* | 0.8 | 0.4 | 23 | -1.3
Cc1cc(-c2ccccc2)nc2cc(C(=O)NCc3ccco3)nn12 | . | . | . | . | . | 0.3
Cc1c(C(=O)O)oc2ccc(S(=O)(=O)N3CCC(C)CC3)cc12 | . | 38 | 1 | 0.6 | 2 | -0.43
Cc1nnc(SCC(=O)N2CCCCC2)s1 | 2 | . | . | . | . | 0.14
COc1ccc2c(c1)C=C(C(=O)NCc1ccc(Cl)cc1)CO2 | 1 | 62* | 0.5 | 0.4 | 53* | -6.7*
COc1ccc(S(=O)(=O)N2CCSC2c2ccc(N)cc2)cc1 (stereo unspecified) | 1 | 36 | 0 | 0.6 | 97* | 0.53
Cc1ccccc1C(=O)NCc1ccncc1 | 7 | 28 | 0.9 | 0.7 | 10 | -0.97
SMILES | HIV Rev-RRE inh | CYP2C9 inh | CYP2C19 act | CYP2C9 activ | CYP2C19 inh | Cav32 inh
C#C[C@]1(O)CC[C@H]2[C@@H]3CCc4cc(O)ccc4[C@H]3CC[C@@]21C | . | . | . | . | . | -1.5
CCOc1ccc(S(=O)(=O)Nc2ccc3c(c2)OCO3)c2cccnc12 | 6 | 38 | 0.2 | 0.6 | 82* | 0.046
N#Cc1c2c(c(NCCN3CCOCC3)n3c1nc1ccccc13)CCCC2 | 10 | 86* | 0.5 | 0.1 | 53* | -0.028
Cc1c(C(=O)OC2CCCC2)[nH]c2c1C(=O)CC(c1ccco1)C2 (stereo unspecified) | . | 52* | 0.8 | 0.5 | 22 | 0.38
CCC(C)NCCCCOc1ccc(C)cc1[N+](=O)[O-] (stereo unspecified) | -2 | 2 | 1.1 | 1 | -8 | 0.61
COCc1cc(C)nc(N)c1C#N | . | -9 | 1.3 | 1.1 | -25 | 0.88
Cc1cccc(OCc2nnc(NC(=O)Cc3cccs3)s2)c1 | 7 | . | . | . | . | 0.25
O=C(NCc1ccc2c(c1)OCO2)C1COc2ccccc2O1 (stereo unspecified) | 1 | . | . | . | . | -1.6
Cc1cccc(NC(=O)c2ccc(NS(=O)(=O)c3c(C)noc3C)cc2)c1 | 3 | 40 | 1 | 0.6 | 4 | -1.6
COc1ccc(N2CCN(CC(=O)Nc3nc4c(s3)CC(C)CC4)CC2)cc1 (stereo unspecified) | -5 | 57* | 0.6 | 0.4 | 43 | -2.9
Cc1cc2oc(=O)cc(CSc3nc(N)cc(N)n3)c2cc1C(C)C | 7 | 77* | 1 | 0.2 | 0 | 0.96
CS(=O)(=O)N(CC(=O)NC1CCCCCC1)Cc1ccc(Cl)cc1 | 13 | 15 | 0.8 | 0.8 | 23 | 0.2
O=C(Nc1ccc(F)cc1F)c1sccc1SCc1cccc(C(F)(F)F)c1 | 20 | 58* | 0.7 | 0.4 | 26 | .
O=C(OCN1C(=O)c2ccccc2C1=O)c1cccs1 | 7 | -22 | 0.9 | 1.2 | 14 | 0.14
O=C(CCCOc1ccccc1)N1CCc2ccccc2C1 | 7 | 50 | 0.2 | 0.5 | 83* | -2.8
CCOC(=O)C[C@H]1c2ccc(C(F)(F)F)cc2S(=O)(=O)N1c1cccc(OC)c1 | . | . | . | . | . | -1.2
CCCNc1cc(C)oc(=O)c1C(=O)CCC | -2 | -100 | 0.8 | 2* | 25 | -0.14
C=CCCCN(Cc1ccccc1)S(=O)(=O)c1ccccc1Br | . | . | . | . | . | -3.7*
CCCCNC(=O)Cn1c(-c2ccc(OC)cc2)noc1=O | 1 | 35 | 0.3 | 0.7 | 65* | -2.5
CCOc1cc(/C=N/n2cnnc2)ccc1O | 7 | 11 | 0.8 | 0.9 | 18 | 0.53
O=C(NCC1CC1)c1onc(CSc2ccncc2)c1C(=O)NCC1CC1 | . | . | . | . | . | 0.00054
COc1ccc(NC(=O)CC2C(=O)N(c3cccc(OC)c3)C(=O)N2Cc2ccco2)cc1 (stereo unspecified) | . | . | . | . | . | 1.8
O=C(NCCOC(=O)C1COc2ccccc2O1)C1COc2ccccc2O1 (stereo unspecified) | 0 | 69* | 0.1 | 0.3 | 88* | -0.043
Cc1ccc(C(c2sc3nc(C)nn3c2O)N2CCN(c3ccccc3F)CC2)cc1 (stereo unspecified) | 4 | 34 | 0.6 | 0.7 | 45 | -5.5*
Cc1nc(CSc2ccc(Cl)cc2)cc(N2CCOCC2)n1 | 0 | 12 | 0.1 | 0.9 | 94* | -0.41
